High-throughput results from PubChem.
The list is not random: actives were taken first. Their share in the collection is about 1.7%.
STEP inh: STEP (human) phosphatase inhibition; P54829; AID 588621; 360,000 compounds, 0.25% hits; inhibition, % at 20 µM; recombinant STEP, OMFP fluorogenic substrate, fluorescence;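 active = inhibition at 20 µM, scaled per plate between control wells, above about 37%, limit read from the data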;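 note: 0% = DMSO with enzyme and substrate and 100% = substrate only without enzyme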
Target sequence (P54829 whole entry, looked up): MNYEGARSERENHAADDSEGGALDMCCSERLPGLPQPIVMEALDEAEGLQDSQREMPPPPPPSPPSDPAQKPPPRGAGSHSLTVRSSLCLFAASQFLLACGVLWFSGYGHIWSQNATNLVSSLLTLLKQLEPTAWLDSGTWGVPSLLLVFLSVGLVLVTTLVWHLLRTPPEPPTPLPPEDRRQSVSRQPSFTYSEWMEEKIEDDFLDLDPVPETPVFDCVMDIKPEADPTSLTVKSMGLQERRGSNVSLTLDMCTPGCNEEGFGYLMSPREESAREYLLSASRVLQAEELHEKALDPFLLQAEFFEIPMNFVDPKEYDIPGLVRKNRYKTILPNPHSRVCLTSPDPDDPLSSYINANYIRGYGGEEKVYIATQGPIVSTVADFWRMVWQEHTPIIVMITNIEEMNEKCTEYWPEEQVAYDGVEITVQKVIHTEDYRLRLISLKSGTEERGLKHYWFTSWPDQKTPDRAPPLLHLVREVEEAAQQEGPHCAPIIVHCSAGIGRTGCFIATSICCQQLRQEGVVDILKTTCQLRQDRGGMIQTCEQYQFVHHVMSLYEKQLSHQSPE
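Test system: STEP tyrosine phosphatase / Reagent: OMFP at 25 µM / Doses: 20 µM, 1% DMSO / Read-out: percent inhibition scaled to no-enzyme and uninhibited-enzyme controls, plate-pattern corrected / Detection: FITC-channel fluorescence of OMFP product / Medium: Bis-Tris buffer pH 6.0, 2.5 mM DTT, 0.005% Tween 20 / Schedule: 20 min at room temperature, dark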
LMPTP inh: blocks human LMPTP phosphatase | recombinant LMPTP-A, OMFP fluorogenic substrate, fluorescence intensity | inhibition, % at 20 µM | 360,000 compounds, 0.22% hits | AID 651560;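 active = compounds that cut the enzyme signal by at least half of the control window in the single-dose screen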;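 note: plate controls were DMSO wells with enzyme plus substrate for no effect and substrate without enzyme for full effect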
Target sequence (P24666 whole entry, looked up): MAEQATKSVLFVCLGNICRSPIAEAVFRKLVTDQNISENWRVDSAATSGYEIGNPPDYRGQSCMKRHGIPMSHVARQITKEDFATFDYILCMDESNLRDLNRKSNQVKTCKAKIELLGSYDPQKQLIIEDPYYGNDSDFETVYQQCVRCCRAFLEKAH
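Assay system: LMPTP-A phosphatase enzyme | Input: 0.625 nM enzyme | Also added: Fluorogenic phosphatase substrate OMFP at 400 µM final | Compound dosing: One test concentration per compound, 20 µM, with 3% DMSO overall | Schedule: 50 min enzyme reaction at room temperature, protected from light | Signal: Fluorescence intensity | Benchmarks: no-enzyme and uninhibited controls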
DNMT1 inh: DNMT1 (human) enzyme inhibition. DNMT1 molecular beacon, Hinp1I cleavage, fluorescence. inhibition (reported as % activation of signal), % at 10 µM. AID 588458. 360,000 compounds, 0.83% hits; in the data active = inhibition above about 50%
SUMO1 PPI mod: SUMO1-SIM interaction modulation; P63165; SUMO1 binding to a labelled peptide, TR-FRET, 1 h; inhibition, % at 20 µM; 360,000 compounds, 0.33% hits; in the data active = inhibition above about 37%
Scp-1 inhibitor: Scp-1 (human) phosphatase inhibition; Q9GZU7; Recombinant Scp1, phosphopeptide, malachite green phosphate absorbance; inhibition, % at 20 µM; 340,000 compounds, 0.88% hits; AID 493091;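 active = inhibition above about 50% at 20 µM, limit read from the data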;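 note: plate controls were DMSO wells with enzyme for no effect and wells lacking enzyme for full effect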
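Test system: SCP-1 catalytic domain; Buffer or medium: Acidic Tris acetate buffer with magnesium and detergent; Also added: Phosphorylated 17-residue peptide substrate; Compound: single 20 µM dose, 1% DMSO; Schedule: enzyme reaction 45 min at room temperature, colour 5 min, stabilisation 30 min; Signal: Phosphate-binding colour reagent, absorbance read at 630 nm.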
Beacon interf DR: beacon fluorescence artifact, dose response counter-screen | shares compounds with DNMT1 inh | 200 tested, under 10 active | AID 602382 | IC50, µM | molecular beacon fluorescence, spectral interference counter-screen; call rule not given here
DNMT1 confirm: DNMT1 inhibition confirmation, single concentration. 2,300 compounds, 8% hits. DNMT1 molecular beacon HinP1I cleavage, fluorescence. AID 602385. shares compounds with DNMT1 inh. inhibition, % at 10 µM;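 active = average inhibition of at least 30% in the single-concentration confirmation test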
DNMT1 interf: beacon fluorescence artifact counter-screen. shares compounds with DNMT1 inh. DNMT1 molecular beacon spectral interference counterscreen, fluorescence 485/520. activation (fluorescence interference), % at 10 µM. 2,300 compounds, 1% hits;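 active = activation of at least 30% at 10 µM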;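 note: DNMT1 catalytic domain with a HinP1I cleavage step and a FAM/dabcyl DNA beacon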
Starred values were filed as active, the others as inactive; / = not tested or not shown; ! = a repeat was not active.

SMILES | STEP inh | LMPTP inh | DNMT1 inh | SUMO1 PPI mod | Scp-1 inhibitor | DNMT1 confirm | DNMT1 interf | others
O=C(Nc1ccc(N2CCCC2)cc1)c1cccc(-c2cc3ccccc3oc2=O)c1 | 9 | 23 | 76* | -2 | -3 | -1 | 4
CC1=NN(C(=S)Nc2ccccc2)C(C)(C)C1 | -8 | 0 | -3 | -5 | -3 | / | /
O=C(Nc1ccc(-c2cn3ccccc3n2)cc1)c1ccc(Cl)cc1 | 9 | 36 | 53* | 3 | -1 | 3 | 8
COc1cc(CO)c(OC)c([N+](=O)[O-])c1 | -2 | -1 | 2 | -21 | -6 | / | /
C[C@@]12C(=O)N(Cc3ccccc3)CC(=O)N1[C@H](/C=C/c1ccccc1)[C@@H]1C(=O)N(c3ccccc3)C(=O)[C@@H]12 | / | / | / | / | -11 | / | /
CSc1sc(-c2n[nH]c(=S)n2C)c2c1C=CCC2 | 0 | 50* | 66* | 9 | 4 | -2 | -7
COCCNC(=O)C1(C)CCCN(C(=O)c2ccccc2F)C1 (stereo not drawn) | 0 | -1 | 2 | 1 | / | / | /
O=C(O)c1cccc(-n2cccc2/C=C/[N+](=O)[O-])c1 | 21 | 5 | 89* | 68* | 85* | 5 | -1
O=C(COc1ccc(Cl)cc1Cl)Nc1cccc(-c2ccc(N3CCOCC3)nn2)c1 | 0 | -1 | 7 | -9 | 2 | / | /
C=CC[C@@H](CC(=O)N[C@H](CO)Cc1ccccc1)C(=O)NC[C@@H](OC(=O)[C@@H](CC=C)Cc1ccc(F)cc1)c1ccccc1 | -1 | 0 | 77* | 3 | 0 | 0 | 5
CN(C)CCN(C(=O)/C=C/c1cccs1)c1nc2c(F)cc(F)cc2s1 | -4 | 0 | 58* | 1 | 1 | 3 | 2
COC(=O)CCNC(=O)c1ccc2nc(Cc3ccc(OC)cc3)oc2c1 | 3 | -1 | -4 | 1 | -4 | / | /
N#CCCN(C(=O)COC(=O)COc1ccccc1Cc1ccccc1)c1ccccc1 | -2 | 3 | 60* | 2 | -14 | 2 | 4
O=C1NN(c2ccc(Cl)cc2)C(=O)/C1=C\c1ccc(-c2cccc(C(=O)O)c2)o1 | 97* | 82* | 95* | 40* | 94* | 34* | 2 | Beacon interf DR=>99
C=CCSC1=N/C(=C\C=C\c2ccco2)C(=O)S1 | 4 | 36 | 97* | 21 | 53* | 3 | -2
CC(C)(C)OC(=O)NCc1ccc(NC(=O)c2nc[nH]c2C(=O)NCCNC(=O)c2[nH]cnc2C(=O)Nc2ccc(CNC(=O)OC(C)(C)C)cc2)cc1 | -4 | -4 | 64* | 0 | 4 | 1 | -5
O=C(CCN1C(=O)[C@@H]2Cc3ccccc3CN2C1=O)N[C@H](Cc1ccccc1)C(=O)O | 2 | -2 | 0 | 3 | 4 | / | /
COc1cccc(NS(=O)(=O)c2ccc3c(c2)C2C=CCC2C(c2ccc(C(=O)O)cc2)N3)c1 (stereo not drawn) | 6 | 9 | 90* | 44* | 14 | 28 | 2 | Beacon interf DR=>99
Cc1ccc(-c2csc3ncn(CC#N)c(=O)c23)cc1 | -1 | 1 | 48 | 11 | 8 | 5 | 6
Cc1nc(NC(=O)c2ccco2)sc1-c1csc(Nc2ccc(Cl)cc2Cl)n1 | 0 | 3 | 63* | 12 | -11 | 3 | 6
Cc1cc(=O)oc2cc(NC(=O)COc3ccccc3[N+](=O)[O-])ccc12 | 10 | 5 | 72* | 31 | 40 | 4 | -2
CC(C)(C)C(=O)NCc1ccc(C(=O)CSc2nnc3n2CCCCC3)s1 | 0 | -1 | -2 | -8 | / | / | /
COC(=O)c1sccc1NC(=O)c1cc(-c2cccc(C)c2)nc2ccccc12 | -5 | 1 | 50* | -2 | 7 | 0 | -12
O=C(CSCc1c(F)cccc1F)Nc1ccccc1 | 0 | -2 | -2 | -3 | -5 | / | /
CC(OC(=O)c1ccco1)C(=O)NCc1ccc2c(c1)OCO2 (stereo not drawn) | 0 | 0 | -6 | -3 | 4 | / | /
SMILES | STEP inh | LMPTP inh | DNMT1 inh | SUMO1 PPI mod | Scp-1 inhibitor | DNMT1 confirm | DNMT1 interf | others
CC(NC(=O)CN(c1ccc(Cl)cc1)S(C)(=O)=O)c1ccccc1 (stereo not drawn) | -2 | -1 | 58* | 1 | -10 | 7 | 5
CCc1ccc(NC(=O)CSc2nc(=O)n(CCCN(C)C)c3c2CCC3)cc1 | 2 | 0 | 0 | -3 | -6 | / | /
Cc1ccc(Cc2cnc(NC(=O)/C(C#N)=C/c3ccc(-c4ccc([N+](=O)[O-])cc4)o3)s2)cc1 | 6 | 3 | 52* | -17 | -5 | 1 | 6
Cc1cc2cc(CNC(=O)Nc3ccccc3)ccc2n1C | 3 | 6 | 54* | -6 | 3 | 2 | 5
O=C(Cc1ccc(Cl)cc1)Nc1ccc(NC(=O)c2ccccc2)cc1 | 1 | 16 | 56* | 1 | 3 | 3 | 6
Cc1ccccc1S(=O)(=O)N1[C@@H](c2ccc(F)cc2)C(C(=O)O)=CC[C@H]1c1ccc(Cl)cc1 | 1 | 1 | 4 | 11 | 8 | / | /
Cc1ccc(CCNC(=O)c2nnc(CS(=O)(=O)c3ccccc3)o2)cc1 | 1 | 0 | -3 | 3 | -17 | / | /
Oc1ccc(/C=N/Nc2ccnc3cc(Cl)ccc23)c(O)c1O | 14 | 46 | -7 | 10 | -12 | / | /
COc1cccc(N(C(=O)Cn2nnc(-c3ccc(F)cc3)n2)C(C(=O)NCC2CCCO2)c2ccc(Cl)cc2)c1 (stereo not drawn) | 1 | 0 | 9 | 2 | -8 | / | /
C[c-]1[c-](C)[c-](C)[c-](C)[c-]1C.[Fe].c1cc2nccc(N3CCCC3)[c-]2c1 (stereo not drawn) | 77* | 71* | 102*! | 120* | 68*! | 4 | 4
CC(C)C(NC(=O)/C(=C/c1ccco1)NC(=O)c1ccc(Br)o1)C(=O)O (stereo not drawn) | 21 | -1 | 18 | -1 | 47 | / | /
Cc1ccccc1OCc1nnc(SCC(=O)Nc2ccc3nc(SCC(=O)Nc4ccccc4)sc3c2)n1C | 0 | 1 | 56* | 2 | -1 | 2 | -1
CC1CCCCC1NC(=O)C1CCC(CNS(=O)(=O)c2ccccc2)CC1 (stereo not drawn) | 0 | -1 | 0 | -6 | -9 | / | /
O=C(NC1CCC(CC2CCC(NC(=O)C(Cl)Cl)CC2)CC1)C(Cl)Cl (stereo not drawn) | 4 | 8 | 63* | -7 | -5 | 1 | -2
COc1ccc(OCCSc2nnc(C(C)NC(=O)c3ccccc3F)n2C)cc1 (stereo not drawn) | 4 | 0 | 3 | 1 | 0 | / | /
CCOc1ccc2oc(C(=O)Nc3nccs3)c(C)c2c1 | 2 | 3 | 68* | 1 | -8 | 3 | 4
Cc1ccc(N2CC(C)Cn3c2nc2c3c(=O)[nH]c(=O)n2C)cc1C (stereo not drawn) | -2 | 0 | -3 | 3 | -6 | / | /
CCN(CC(=O)Nc1ccc(OC)cc1)C(=O)c1ccccc1Sc1ccccc1C#N | 0 | -10 | -10 | -71 | -1 | / | /
O=C1NC(c2cccs2)Nc2ccccc21 (stereo not drawn) | -4 | 0 | 64* | -5 | -12 | 2 | 0
